Reference: ChEMBL document CHEMBL4673301, “Design, synthesis, and anti-proliferative evaluation of new quinazolin-4(3H)-ones as potential VEGFR-2 inhibitors” (Bioorg Med Chem, 2021)

Experiments:
[1] = test system: MCF7; assay: Antiproliferative activity against human MCF7 cells assessed as reduction in cell viability incubated for 24 hrs by MTT assay; assay type: functional, cell-based; details: MCF7, 24 h
In short: (§1)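 Cells from ATCC grown in RPMI-1640 with 10% FBS, penicillin 100 unit/ml and streptomycin 100 μg/ml at 37 °C, 5% CO2. Seeded at 1.0 x 10^4 cells/well for 48 h, then exposed to a range of compound concentrations for 24 h. MTT (5 mg/ml) added for 4 h, formazan dissolved in DMSO, A570 read. Viability taken as % of untreated. Duplicate wells, at least three independent IC50 determinations.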

[2] = test system: HCT-116; assay: Antiproliferative activity against human HCT-116 cells assessed as reduction in cell viability incubated for 24 hrs by MTT assay; assay type: functional, cell-based; details: HCT-116, 24 h; in short: as §1
[3] = test system: HepG2; assay: Antiproliferative activity against human HepG2 cells assessed as reduction in cell viability incubated for 24 hrs by MTT assay; assay type: functional, cell-based; details: HepG2, 24 h; in short: as §1
[4] = biological target: Vascular endothelial growth factor receptor 2 (Homo sapiens, UniProt P35968)
Chain of Vascular endothelial growth factor receptor 2 (P35968 whole entry): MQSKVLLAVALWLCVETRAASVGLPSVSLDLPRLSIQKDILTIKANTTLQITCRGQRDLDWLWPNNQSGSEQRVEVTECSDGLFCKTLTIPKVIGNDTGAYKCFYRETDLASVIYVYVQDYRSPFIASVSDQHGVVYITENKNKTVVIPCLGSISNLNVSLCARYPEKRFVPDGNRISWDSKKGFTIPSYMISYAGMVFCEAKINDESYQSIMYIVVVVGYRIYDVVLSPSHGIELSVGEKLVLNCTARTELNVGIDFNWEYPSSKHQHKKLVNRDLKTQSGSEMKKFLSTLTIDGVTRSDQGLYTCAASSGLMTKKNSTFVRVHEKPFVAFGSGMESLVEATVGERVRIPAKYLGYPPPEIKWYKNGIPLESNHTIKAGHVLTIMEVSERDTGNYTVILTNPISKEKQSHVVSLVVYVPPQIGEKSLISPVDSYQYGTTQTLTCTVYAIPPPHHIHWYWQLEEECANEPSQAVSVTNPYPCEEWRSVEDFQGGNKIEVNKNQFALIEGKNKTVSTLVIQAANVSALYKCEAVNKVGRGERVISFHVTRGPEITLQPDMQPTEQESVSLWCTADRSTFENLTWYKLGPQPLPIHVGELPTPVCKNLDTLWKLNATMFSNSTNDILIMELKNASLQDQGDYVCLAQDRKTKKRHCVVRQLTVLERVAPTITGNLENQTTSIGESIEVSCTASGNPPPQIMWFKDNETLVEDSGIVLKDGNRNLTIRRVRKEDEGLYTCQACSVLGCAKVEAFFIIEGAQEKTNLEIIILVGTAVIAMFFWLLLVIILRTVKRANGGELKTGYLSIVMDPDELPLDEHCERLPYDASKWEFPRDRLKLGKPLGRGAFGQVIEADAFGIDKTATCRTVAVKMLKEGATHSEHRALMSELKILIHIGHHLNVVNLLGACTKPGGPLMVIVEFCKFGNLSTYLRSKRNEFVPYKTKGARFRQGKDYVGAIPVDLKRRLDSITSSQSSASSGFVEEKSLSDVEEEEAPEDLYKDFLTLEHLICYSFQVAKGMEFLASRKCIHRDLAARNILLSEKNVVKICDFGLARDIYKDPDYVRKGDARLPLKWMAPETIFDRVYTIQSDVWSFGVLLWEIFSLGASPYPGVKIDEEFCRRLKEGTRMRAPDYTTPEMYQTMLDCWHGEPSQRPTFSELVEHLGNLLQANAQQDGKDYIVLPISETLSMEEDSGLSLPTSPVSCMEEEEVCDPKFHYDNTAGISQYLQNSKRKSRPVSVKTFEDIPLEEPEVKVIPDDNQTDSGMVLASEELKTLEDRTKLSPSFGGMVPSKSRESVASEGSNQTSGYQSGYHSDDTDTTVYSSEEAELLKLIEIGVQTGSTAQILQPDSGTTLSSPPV

[5] = test system: HepG2; assay: Potency index, ratio of IC50 of sorafenib to IC50 of compound for antiproliferative activity against human HepG2 cells assessed as reduction in cell viability incubated for 24 hrs by MTT assay; assay type: functional
[6] = test system: MCF7; assay: Potency index, ratio of IC50 of doxorubicin to IC50 of compound for antiproliferative activity against human MCF7 cells assessed as reduction in cell viability incubated for 24 hrs by MTT assay; assay type: functional
[7] = test system: HCT-116; assay: Potency index, ratio of IC50 of sorafenib to IC50 of compound for antiproliferative activity against human HCT-116 cells assessed as reduction in cell viability incubated for 24 hrs by MTT assay; assay type: functional
[8] = test system: HepG2; assay: Potency index, ratio of IC50 of doxorubicin to IC50 of compound for antiproliferative activity against human HepG2 cells assessed as reduction in cell viability incubated for 24 hrs by MTT assay; assay type: functional
[9] = test system: MCF7; assay: Potency index, ratio of IC50 of sorafenib to IC50 of compound for antiproliferative activity against human MCF7 cells assessed as reduction in cell viability incubated for 24 hrs by MTT assay; assay type: functional
[10] = test system: HCT-116; assay: Potency index, ratio of IC50 of doxorubicin to IC50 of compound for antiproliferative activity against human HCT-116 cells assessed as reduction in cell viability incubated for 24 hrs by MTT assay; assay type: functional

| Compound | IC50 [1] | IC50 [2] | IC50 [3] | IC50 [4] | Ratio IC50 [5] | Ratio IC50 [6] | Ratio IC50 [7] | Ratio IC50 [8] | Ratio IC50 [9] | Ratio IC50 [10] |
| --- | --- | --- | --- | --- | --- | --- | --- | --- | --- | --- |
| C/C(=N\NC(=O)c1ccccc1)c1ccc(NC(=O)CSc2nc3ccccc3c(=O)n2-c2ccc(C)cc2)cc1 | 35.9 µM | 29 µM | 30.5 µM |  |  |  |  |  |  |  |
| C/C(=N\NC(=O)c1ccc(Cl)cc1)c1ccc(NC(=O)CSc2nc3ccccc3c(=O)n2-c2ccc(C)cc2)cc1 | 44 µM | 37.1 µM | 41.6 µM |  |  |  |  |  |  |  |
| CNC(=O)c1cc(Oc2ccc(NC(=O)Nc3ccc(Cl)c(C(F)(F)F)c3)cc2)ccn1 [SORAFENIB] | 7.21 µM | 9.4 µM | 7.31 µM |  |  |  |  |  |  |  |
| CC(=O)NS(=O)(=O)c1ccc(NC(=O)CSc2nc3ccccc3c(=O)n2-c2ccc(C)cc2)cc1 | 6.79 µM | 6.14 µM | 4.19 µM | 0.721 µM |  |  |  |  |  |  |
| C/C(=N\NC(=O)c1ccccc1Cl)c1ccc(NC(=O)CSc2nc3ccccc3c(=O)n2-c2ccc(C)cc2)cc1 | 23 µM | 17.1 µM | 22.6 µM |  |  |  |  |  |  |  |
| Cc1ccc(-n2c(SCC(=O)Nc3ccc(C(=O)Nc4ccccc4)cc3)nc3ccccc3c2=O)cc1 | 26.9 µM | 16.6 µM | 21.8 µM | 1.37 µM |  |  |  |  |  |  |
| Cc1ccc(-n2c(SCC(=O)Nc3ccc(C(=O)Nc4ccc(Cl)cc4)cc3)nc3ccccc3c2=O)cc1 | 5.99 µM | 3.67 µM | 4.12 µM | 0.685 µM |  |  |  |  |  |  |
| COc1cccc2c1C(=O)c1c(O)c3c(c(O)c1C2=O)C[C@@](O)(C(=O)CO)C[C@@H]3O[C@H]1C[C@H](N)[C@H](O)[C@H](C)O1 [DOXORUBICIN] |  | 9.63 µM |  |  |  |  |  |  |  |  |
| CCOC(=O)c1ccc(NC(=O)c2ccc(NC(=O)CSc3nc4ccccc4c(=O)n3-c3ccc(C)cc3)cc2)cc1 | 23.7 µM | 17 µM | 21.5 µM |  |  |  |  |  |  |  |
| Cc1ccc(-n2c(SCC(=O)Nc3ccc(S(=O)(=O)Nc4nc(C)cc(C)n4)cc3)nc3ccccc3c2=O)cc1 | 7.1 µM | 5.24 µM | 6.76 µM | 0.707 µM |  |  |  |  |  |  |
| CC(=O)c1ccc(NC(=O)CSc2nc3ccccc3c(=O)n2-c2ccc(C)cc2)cc1 | 13.5 µM | 8.27 µM | 12.3 µM | 1.78 µM |  |  |  |  |  |  |
| C/C(=N\NC(=O)c1cc([N+](=O)[O-])ccc1Cl)c1ccc(NC(=O)CSc2nc3ccccc3c(=O)n2-c2ccc(C)cc2)cc1 | 3.91 µM | 1.68 µM | 1.88 µM | 0.452 µM | 3.88 | 1.96 | 5.59 | 4.39 | 1.84 | 5.73 |
| Cc1ccc(-n2c(SCC(=O)Nc3ccc(C(=O)NC4CCCCC4)cc3)nc3ccccc3c2=O)cc1 | 24.9 µM | 14.1 µM | 16.5 µM |  |  |  |  |  |  |  |
| C/C(=N\NC(=O)c1cccc(Cl)c1)c1ccc(NC(=O)CSc2nc3ccccc3c(=O)n2-c2ccc(C)cc2)cc1 | 40.9 µM | 30.4 µM | 33.8 µM |  |  |  |  |  |  |  |
| Cc1ccc(-n2c(SCC(=O)Nc3ccc(C(=O)NNC(=O)c4ccccc4O)cc3)nc3ccccc3c2=O)cc1 | 14.4 µM | 10.8 µM | 11.7 µM | 1.07 µM |  |  |  |  |  |  |
| Cc1ccc(NC(=O)c2ccc(NC(=O)CSc3nc4ccccc4c(=O)n3-c3ccc(C)cc3)cc2)cc1 | 28.4 µM | 17.4 µM | 19 µM |  |  |  |  |  |  |  |
| C/C(=N\NC(N)=S)c1ccc(NC(=O)CSc2nc3ccccc3c(=O)n2-c2ccc(C)cc2)cc1 | 9.89 µM | 8.32 µM | 8.38 µM | 1 µM |  |  |  |  |  |  |
| C/C(=N\NC(=O)c1ccccc1O)c1ccc(NC(=O)CSc2nc3ccccc3c(=O)n2-c2ccc(C)cc2)cc1 | 15.4 µM | 12.4 µM | 11.9 µM | 1.06 µM |  |  |  |  |  |  |
| Cc1ccc(-n2c(SCC(=O)Nc3ccc(C(=O)NCc4ccccc4)cc3)nc3ccccc3c2=O)cc1 | 18.3 µM | 13.4 µM | 17.4 µM | 1.4 µM |  |  |  |  |  |  |
| Cc1ccc(-n2c(SCC(=O)Nc3ccc(C(=O)NNc4ccccc4)cc3)nc3ccccc3c2=O)cc1 | 16.1 µM | 9.4 µM | 12.1 µM | 1.21 µM |  |  |  |  |  |  |
| Cc1ccc(-n2c(SCC(=O)Nc3ccc(S(=O)(=O)Nc4ccccn4)cc3)nc3ccccc3c2=O)cc1 | 30.6 µM | 24.1 µM | 30 µM |  |  |  |  |  |  |  |
